Molecular target: Aldo-keto reductase family 1 member B1 (Bos taurus, UniProt P16116)
Test: Inhibition of bovine lens aldose reductase
How it was run: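 Enzyme purified from bovine lens by DE-52 ion exchange then Matrex Orange A affinity chromatography (0.93 U/mg) and kept at 4 °C in 10 mM sodium phosphate pH 7.0 with 2 mM DTT. At least five inhibitor concentrations (20–80% inhibition), each tested at least in triplicate. IC50 from one-site competition nonlinear fit; 95% CL.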

Q: How did the IC50 turn out when `O=C1S/C(=C\c2ccc(O)cc2)C(=O)N1CC(O)(O)C(F)(F)F` was run?
A: The IC50 was 3 µM.

Q: With `COc1cccc(/C=C2\SC(=O)N(CC(=O)C(F)(F)F)C2=O)c1` as the compound, how does the IC50 read?
A: The IC50 was 23.3 µM.

Q: How did the IC50 turn out when `O=C1S/C(=C\c2ccc(OCc3ccccc3)cc2)C(=O)N1CC(=O)C(F)(F)F` was run?
A: Its IC50 is over 9 µM.

Q: With `O=C1S/C(=C\c2ccc(Oc3ccccc3)cc2)C(=O)N1CC(=O)C(F)(F)F` as the compound, how does the IC50 read?
A: Its IC50 is 8.3 µM.

Q: How did the IC50 turn out when `O=C1S/C(=C\c2ccc(Oc3ccccc3)cc2)C(=O)N1CC(O)(O)C(F)(F)F` was run?
A: Its IC50 is 8.3 µM.

Q: For `O=C1S/C(=C\c2cccc(O)c2)C(=O)N1CC(O)(O)C(F)(F)F`, which IC50 is on record?
A: The IC50 was 12.3 µM.

Q: For `O=C1S/C(=C\c2ccc(O)cc2)C(=O)N1CC(=O)C(F)(F)F`, which IC50 is on record?
A: Its IC50 is 3 µM.

Q: Which IC50 does the source give for `O=C1S/C(=C\c2ccc(OCc3ccccc3)cc2)C(=O)N1CC(O)(O)C(F)(F)F` here?
A: Its IC50 is over 9 µM.

Q: For `COc1ccc(/C=C2\SC(=O)N(CC(=O)C(F)(F)F)C2=O)cc1`, which IC50 is on record?
A: The IC50 was 17.4 µM.

Q: For `COc1cccc(/C=C2\SC(=O)N(CC(O)(O)C(F)(F)F)C2=O)c1`, which IC50 is on record?
A: Its IC50 is 23.3 µM.

Q: With `COc1ccc(/C=C2\SC(=O)N(CC(O)(O)C(F)(F)F)C2=O)cc1` as the compound, how does the IC50 read?
A: The IC50 was 17.4 µM.

Q: With `O=C1S/C(=C\c2cccc(O)c2)C(=O)N1CC(=O)C(F)(F)F` as the compound, how does the IC50 read?
A: Its IC50 is 12.3 µM.

Molecular target: Aldo-keto reductase family 1 member B1 (Bos taurus) (UniProt P16116)
Test: Inhibition of bovine lens aldose reductase at 25 uM
How it was run: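 Bovine lens enzyme was purified by DE-52 and Matrex Orange A chromatography. Assay used glyceraldehyde as substrate in 0.25 M sodium phosphate pH 6.8, with 0.38 M ammonium sulfate, 0.11 mM NADPH and 0.5 mM EDTA. Inhibitor was added in DMSO, final 1% v/v. Read-out is NADPH oxidation, given as percent inhibition at a single concentration.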

Q: For `O=C1S/C(=C\c2ccc3ccccc3c2)C(=O)N1CC(O)(O)C(F)(F)F`, which inhibition is on record?
A: The inhibition was 59%.

Q: How did the inhibition turn out when `O=C1S/C(=C\c2cccc(Oc3ccccc3)c2)C(=O)N1CC(=O)C(F)(F)F` was run?
A: The inhibition was 64%.

Q: Which inhibition does the source give for `O=C1S/C(=C\c2ccc3ccccc3c2)C(=O)N1CC(=O)C(F)(F)F` here?
A: Its inhibition is 59%.

Q: `O=C1S/C(=C\c2ccc(-c3ccccc3)cc2)C(=O)N1CC(=O)C(F)(F)F` was tested. Which inhibition did it give?
A: The inhibition was 45%.

Q: For `O=C1S/C(=C\c2ccc(-c3ccccc3)cc2)C(=O)N1CC(O)(O)C(F)(F)F`, which inhibition is on record?
A: Its inhibition is 45%.

Q: With `O=C1S/C(=C\c2cccc3ccccc23)C(=O)N1CC(O)(O)C(F)(F)F` as the compound, how does the inhibition read?
A: The inhibition was 52%.

Q: For `O=C1S/C(=C\c2cccc3ccccc23)C(=O)N1CC(=O)C(F)(F)F`, which inhibition is on record?
A: Its inhibition is 52%.

Q: For `O=C1S/C(=C\c2cccc(Oc3ccccc3)c2)C(=O)N1CC(O)(O)C(F)(F)F`, which inhibition is on record?
A: The inhibition was 64%.

Reference: ChEMBL document CHEMBL1165925, “Identification of new non-carboxylic acid containing inhibitors of aldose reductase” (Bioorg Med Chem, 2010)
